The values below come from ChEMBL document CHEMBL1134461, “Hexahydrochromeno[4,3-b]pyrrole derivatives as acetylcholinesterase inhibitors” (J Med Chem, 2001).

Molecules are shown by their SMILES.

In the first assay the target is T1, Acetylcholinesterase (Homo sapiens, UniProt P22303). Description: Inhibitory activity against acetylcholinesterase in human erythrocytes. It is filed as cell-based. In outline: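 Ellman colorimetric assay with human erythrocyte enzyme (AChE or BChE), 0.035 unit/mL, in 0.1 M phosphate buffer pH 8.0 with 340 μM DTNB. Inhibitor preincubated with enzyme 20 min, then 550 μM acetylthiocholine iodide added. […] IC50 read graphically from log concentration–inhibition curves; pIC50 is the mean of two independent measurements.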
T1 sequence (P22303 whole entry): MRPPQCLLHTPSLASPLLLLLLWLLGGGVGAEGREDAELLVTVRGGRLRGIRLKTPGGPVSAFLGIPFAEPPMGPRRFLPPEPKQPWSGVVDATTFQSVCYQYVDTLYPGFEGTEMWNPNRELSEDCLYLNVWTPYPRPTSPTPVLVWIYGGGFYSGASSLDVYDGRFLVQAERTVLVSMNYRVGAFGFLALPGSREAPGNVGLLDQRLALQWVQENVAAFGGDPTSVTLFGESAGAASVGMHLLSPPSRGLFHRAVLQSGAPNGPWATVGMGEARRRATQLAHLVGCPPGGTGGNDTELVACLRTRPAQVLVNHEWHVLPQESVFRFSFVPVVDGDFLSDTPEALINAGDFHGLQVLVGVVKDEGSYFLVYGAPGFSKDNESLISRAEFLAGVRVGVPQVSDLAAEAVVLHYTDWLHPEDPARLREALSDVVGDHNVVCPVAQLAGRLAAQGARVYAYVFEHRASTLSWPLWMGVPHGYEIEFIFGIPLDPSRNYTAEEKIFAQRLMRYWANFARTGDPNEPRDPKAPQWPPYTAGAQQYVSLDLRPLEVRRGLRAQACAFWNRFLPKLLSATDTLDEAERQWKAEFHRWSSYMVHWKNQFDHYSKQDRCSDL
Compound `CN1CC[C@H]2COc3c(O)cccc3[C@H]21` showed an IC50 of 39.8 µM. On the same count and under the same terms, for `O=C(CCCCCCC(=O)NCCCCCCN1CC[C@H]2COc3ccccc3[C@H]21)NCCCCCCN1CC[C@H]2COc3ccccc3[C@H]21` the value was 9.77 µM; for `CNC(=O)Oc1cccc2c1OC[C@@H]1CCN(C)[C@H]21` (stereo in doubt; (-)-4), 0.0229 µM. The same measure, in the same setting: next, `CNC(=O)Oc1ccc2c(c1)[C@@H]1[C@@H](CCN1C)CO2`: 16.2 µM; `CNC(=O)Oc1cccc2c1OC[C@@H]1CCN(C)[C@H]21` (stereo in doubt; 4) [listing 1 of 2 here]: 0.0295 µM; `CNC(=O)Oc1ccc2c(c1)OC[C@@H]1CC[N+](C)(C)[C@H]21`: 1.82 µM. Take `CNC(=O)Oc1ccc2c(c1)OC[C@@H]1CCN(C)[C@H]21`: it took 1.95 µM to reach half-maximal inhibition (IC50). Still for that read-out and setting: for `CNC(=O)Oc1cccc2c1OC[C@@H]1CCN(C)[C@H]21` (stereo in doubt; (+)-4) the value was 0.0741 µM.

A further assay concerns the target T1, Acetylcholinesterase.
The compound `CNC(=O)Oc1ccc2c(c1)[C@]1(C)CCN(C)[C@@H]1N2C` displayed a Kc of 250 nM. Still for that read-out and setting: next, `CNC(=O)Oc1cccc2c1OC[C@@H]1CCN(C)[C@H]21` (stereo in doubt; 4) [listing 2 of 2 here]: 730 nM.

A further assay addresses T1, Acetylcholinesterase. This is another data set of the same source.
As for `CNC(=O)Oc1cccc2c1OC[C@@H]1CCN(C)[C@H]21` (stereo in doubt; 4) [listing 2 of 2 here], the k3 was 26.5 min⁻¹.

As usually defined, the IC50 is the concentration needed to halve the response being measured.
